Experimental data from ChEMBL document CHEMBL4689842, “EUbOPEN Chemogenomics Library wave 1” (2021).

Tested on: HEK-293T
Assay: Multiplex assay against HEK293T;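 on Population Tubulin-Different-Phenotype (%): share of the cells with healthy nuclei that show this phenotype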
Assay type: toxicity, cell-based
Details: human
In short: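 Cells were classed with CellPathfinder machine-learning gating, first as Hoechst high-intensity objects or normal cells, then (normal cells) as healthy, pyknosed or fragmented nuclei, and finally (pyknosed cells) as mitotic or apoptotic. Staining of live cells at seeding used Hoechst33342, BioTracker Green Microtubule Cytoskeleton Dye, MitoTracker Red and Annexin V Alexa Fluor 680, with imaging on a CQ1 microscope at 37°C and 5% CO2 after compound addition. Tubulin, mitochondrial-mass and membrane-permeability phenotypes are per cents of healthy-nucleus cells.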

[1] = 12 h, 1 µM, compound concentration 1 uM, replicate 1
[2] = 12 h, 1 µM, compound concentration 1 uM, replicate 2
[3] = 12 h, 10 µM, compound concentration 10 uM, replicate 1
[4] = 12 h, 10 µM, compound concentration 10 uM, replicate 2
[5] = 24 h, 1 µM, compound concentration 1 uM, replicate 1
[6] = 24 h, 1 µM, compound concentration 1 uM, replicate 2
[7] = 24 h, 10 µM, compound concentration 10 uM, replicate 1
[8] = 24 h, 10 µM, compound concentration 10 uM, replicate 2
[9] = 48 h, 1 µM, compound concentration 1 uM, replicate 1
[10] = 48 h, 1 µM, compound concentration 1 uM, replicate 2
[11] = 48 h, 10 µM, compound concentration 10 uM, replicate 1
[12] = 48 h, 10 µM, compound concentration 10 uM, replicate 2

Structure (SMILES): C=C1/C(=C\C=C2/CCC[C@]3(C)[C@@H]([C@H](C)/C=C/[C@H](C)C(C)C)CC[C@@H]23)C[C@@H](O)C[C@@H]1O [DOXERCALCIFEROL]
- Population Apoptotic (%) [1]: 53%
- Population Fragmented Nuclei (%) [1]: 17%
- Population Healthy Nuclei (%) [1]: 26%
- Population Hoechst High Intensity Objects (%) [1]: 23%
- Population Membrane Permeable-Phenotype (%) [1]: 3%
- Population Mitochondria Different-Phenotype (%) [1]: 78%
- Population Mitotic Cells (%) [1]: 46%
- Population Normal (%) [1]: 76%
- Population Pyknosed Nuclei (%) [1]: 55%
- Population Tubulin-Different-Phenotype (%) [1]: 12%
- Total Cell Count [1]: 156
- Population Apoptotic (%) [2]: 10%
- Population Fragmented Nuclei (%) [2]: 7%
- Population Healthy Nuclei (%) [2]: 44%
- Population Hoechst High Intensity Objects (%) [2]: 2%
- Population Membrane Permeable-Phenotype (%) [2]: 4%
- Population Mitochondria Different-Phenotype (%) [2]: 11%
- Population Mitotic Cells (%) [2]: 89%
- Population Normal (%) [2]: 97%
- Population Pyknosed Nuclei (%) [2]: 48%
- Population Tubulin-Different-Phenotype (%) [2]: 11%
- Total Cell Count [2]: 240
- Population Apoptotic (%) [3]: 50%
- Population Fragmented Nuclei (%) [3]: 15%
- Population Healthy Nuclei (%) [3]: 25%
- Population Hoechst High Intensity Objects (%) [3]: 16%
- Population Membrane Permeable-Phenotype (%) [3]: 2%
- Population Mitochondria Different-Phenotype (%) [3]: 71%
- Population Mitotic Cells (%) [3]: 49%
- Population Normal (%) [3]: 83%
- Population Pyknosed Nuclei (%) [3]: 59%
- Population Tubulin-Different-Phenotype (%) [3]: 34%
- Total Cell Count [3]: 180
- Population Apoptotic (%) [4]: 13%
- Population Fragmented Nuclei (%) [4]: 7%
- Population Healthy Nuclei (%) [4]: 35%
- Population Hoechst High Intensity Objects (%) [4]: 3%
- Population Membrane Permeable-Phenotype (%) [4]: 6%
- Population Mitochondria Different-Phenotype (%) [4]: 20%
- Population Mitotic Cells (%) [4]: 86%
- Population Normal (%) [4]: 96%
- Population Pyknosed Nuclei (%) [4]: 56%
- Population Tubulin-Different-Phenotype (%) [4]: 23%
- Total Cell Count [4]: 211
- Population Apoptotic (%) [5]: 52%
- Population Fragmented Nuclei (%) [5]: 22%
- Population Healthy Nuclei (%) [5]: 27%
- Population Hoechst High Intensity Objects (%) [5]: 23%
- Population Membrane Permeable-Phenotype (%) [5]: 0%
- Population Mitochondria Different-Phenotype (%) [5]: 63%
- Population Mitotic Cells (%) [5]: 47%
- Population Normal (%) [5]: 76%
- Population Pyknosed Nuclei (%) [5]: 50%
- Population Tubulin-Different-Phenotype (%) [5]: 30%
- Total Cell Count [5]: 170
- Population Apoptotic (%) [6]: 10%
- Population Fragmented Nuclei (%) [6]: 7%
- Population Healthy Nuclei (%) [6]: 59%
- Population Hoechst High Intensity Objects (%) [6]: 3%
- Population Membrane Permeable-Phenotype (%) [6]: 9%
- Population Mitochondria Different-Phenotype (%) [6]: 5%
- Population Mitotic Cells (%) [6]: 89%
- Population Normal (%) [6]: 96%
- Population Pyknosed Nuclei (%) [6]: 32%
- Population Tubulin-Different-Phenotype (%) [6]: 12%
- Total Cell Count [6]: 305
- Population Apoptotic (%) [7]: 39%
- Population Fragmented Nuclei (%) [7]: 20%
- Population Healthy Nuclei (%) [7]: 26%
- Population Hoechst High Intensity Objects (%) [7]: 18%
- Population Membrane Permeable-Phenotype (%) [7]: 7%
- Population Mitochondria Different-Phenotype (%) [7]: 78%
- Population Mitotic Cells (%) [7]: 60%
- Population Normal (%) [7]: 81%
- Population Pyknosed Nuclei (%) [7]: 52%
- Population Tubulin-Different-Phenotype (%) [7]: 58%
- Total Cell Count [7]: 191
- Population Apoptotic (%) [8]: 25%
- Population Fragmented Nuclei (%) [8]: 9%
- Population Healthy Nuclei (%) [8]: 56%
- Population Hoechst High Intensity Objects (%) [8]: 1%
- Population Membrane Permeable-Phenotype (%) [8]: 10%
- Population Mitochondria Different-Phenotype (%) [8]: 7%
- Population Mitotic Cells (%) [8]: 74%
- Population Normal (%) [8]: 98%
- Population Pyknosed Nuclei (%) [8]: 34%
- Population Tubulin-Different-Phenotype (%) [8]: 37%
- Total Cell Count [8]: 255
- Population Apoptotic (%) [9]: 46%
- Population Fragmented Nuclei (%) [9]: 19%
- Population Healthy Nuclei (%) [9]: 33%
- Population Hoechst High Intensity Objects (%) [9]: 16%
- Population Membrane Permeable-Phenotype (%) [9]: 0%
- Population Mitochondria Different-Phenotype (%) [9]: 34%
- Population Mitotic Cells (%) [9]: 53%
- Population Normal (%) [9]: 83%
- Population Pyknosed Nuclei (%) [9]: 47%
- Population Tubulin-Different-Phenotype (%) [9]: 36%
- Total Cell Count [9]: 180
- Population Apoptotic (%) [10]: 9%
- Population Fragmented Nuclei (%) [10]: 7%
- Population Healthy Nuclei (%) [10]: 81%
- Population Hoechst High Intensity Objects (%) [10]: 3%
- Population Membrane Permeable-Phenotype (%) [10]: 4%
- Population Mitochondria Different-Phenotype (%) [10]: 2%
- Population Mitotic Cells (%) [10]: 90%
- Population Normal (%) [10]: 97%
- Population Pyknosed Nuclei (%) [10]: 11%
- Population Tubulin-Different-Phenotype (%) [10]: 14%
- Total Cell Count [10]: 601
- Population Apoptotic (%) [11]: 42%
- Population Fragmented Nuclei (%) [11]: 23%
- Population Healthy Nuclei (%) [11]: 35%
- Population Hoechst High Intensity Objects (%) [11]: 17%
- Population Membrane Permeable-Phenotype (%) [11]: 5%
- Population Mitochondria Different-Phenotype (%) [11]: 35%
- Population Mitotic Cells (%) [11]: 57%
- Population Normal (%) [11]: 82%
- Population Pyknosed Nuclei (%) [11]: 40%
- Population Tubulin-Different-Phenotype (%) [11]: 33%
- Total Cell Count [11]: 193
- Population Apoptotic (%) [12]: 22%
- Population Fragmented Nuclei (%) [12]: 9%
- Population Healthy Nuclei (%) [12]: 79%
- Population Hoechst High Intensity Objects (%) [12]: 2%
- Population Membrane Permeable-Phenotype (%) [12]: 6%
- Population Mitochondria Different-Phenotype (%) [12]: 4%
- Population Mitotic Cells (%) [12]: 77%
- Population Normal (%) [12]: 97%
- Population Pyknosed Nuclei (%) [12]: 11%
- Population Tubulin-Different-Phenotype (%) [12]: 24%
- Total Cell Count [12]: 475
